Target: T1, Phospholipase A2, membrane associated (Homo sapiens, UniProt P14555)
T1 sequence (P14555 whole entry): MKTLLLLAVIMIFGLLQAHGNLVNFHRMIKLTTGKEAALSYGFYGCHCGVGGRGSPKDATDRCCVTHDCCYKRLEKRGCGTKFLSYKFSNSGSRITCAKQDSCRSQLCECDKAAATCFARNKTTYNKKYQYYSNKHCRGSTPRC
Assay: Inhibition of sPLA2-IIA (unknown origin)-integrin alphaVbeta3 interaction in human K562 cells pretreated for 30 mins to immobilized sPLA2 before adding cells by phosphatase assay
Procedure, shortened: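 Wells coated with sPLA2-IIA and blocked with BSA were preincubated with compound (10 to 500 μM) for 30 min. Integrin αvβ3-transfected K562 erythroleukemia cells were then added for 1 h at 37 °C, and bound cells were quantified by phosphatase assay. IC50 and maximum inhibition were derived from dose-response experiments.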

SMILES: Cc1nc(NC(=O)c2ccccc2)sc1-c1cc(C(=O)NCC(=O)O)[nH]n1
- IC50: 241 µM

From BindingDB's records for doi:10.1016/j.bmcl.2012.10.080 (University of California, 2012)
